Data: ChEMBL document CHEMBL1909525, “Synthesis and anticonvulsant activity of novel 2,6-diketopiperazine derivatives. Part 1: perhydropyrrole[1,2-a]pyrazines” (Eur J Med Chem, 2011)
Active and inactive are the calls of the source. No cut-off for these calls is given here.

Key:
Mus musculus [1] = assay: Anticonvulsant activity in albino Carworth Farms No.1 mouse assessed as protection against maximal electroshock-induced seizure at 30 mg/kg, ip after 0.5 hrs; type: functional, organism-based; design: dose 30 mg/kg
Outline: (§1)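 Mouse MES test with compound given i.p. (30, 100 or 300 mg/kg) in 0.5% methylcellulose; tested at 0.5 and 4 h. Corneal stimulus of 50 mA at 60 Hz for 0.2 s, electrodes primed with 0.5% butacaine in 0.9% NaCl. Protection is abolition of hindlimb tonic extension; scored as protected/tested.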

Mus musculus [2] = assay: Anticonvulsant activity in albino Carworth Farms No.1 mouse assessed as protection against electric-current for 3 secs-induced seizure at 100 mg/kg, ip after 2 hrs by 6Hz minimal clonic seizure test; type: functional, organism-based; design: dose 100 mg/kg
Outline: (§2)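 6 Hz psychomotor seizure test in mice. Compound given i.p. as a suspension in 0.5% methylcellulose. Corneal stimulation at 32 mA, 0.2-ms monopolar rectangular pulses at 6 Hz for 3 s, from a constant-current device. Tests run 0.25–4 h after dosing. A mouse counted as protected if it resumed normal exploratory behaviour within 10 s; scored as protected/tested.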

Mus musculus [3] = assay: Anticonvulsant activity in albino Carworth Farms No.1 mouse assessed as protection against maximal electroshock-induced seizure at 300 mg/kg, ip after 4 hrs; type: functional, organism-based; design: dose 300 mg/kg; outline: as §1
Mus musculus [4] = assay: Neurotoxicity in albino Carworth Farms No.1 mouse assessed as motor impairment at 100 mg/kg, ip after 4 hrs by rotarod test; type: toxicity, organism-based; design: dose 100 mg/kg, route intraperitoneal; conditions: in vivo
Outline: (§3)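 Rotorod neurotoxicity in mice at 6 r.p.m. Compound given i.p. (30, 100, 300 mg/kg) in 0.5% methylcellulose; tested at 30 min and 4 h. Impairment is inability to keep equilibrium on the rod for a given time; scored as impaired/tested.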

Mus musculus [5] = assay: Anticonvulsant activity in albino Carworth Farms No.1 mouse assessed as protection against maximal electroshock-induced seizure at 300 mg/kg, ip after 0.5 hrs; type: functional, organism-based; design: dose 300 mg/kg; outline: as §1
Mus musculus [6] = assay: Anticonvulsant activity in albino Carworth Farms No.1 mouse assessed as protection against electric-current for 3 secs-induced seizure at 100 mg/kg, ip after 1 hr by 6Hz minimal clonic seizure test; type: functional, organism-based; design: dose 100 mg/kg; outline: as §2
Mus musculus [7] = assay: Anticonvulsant activity in albino Carworth Farms No.1 mouse assessed as protection against subcutaneous metrazol-induced seizure at 30 mg/kg, ip after 0.5 hrs; type: functional, organism-based; design: dose 30 mg/kg
Outline: (§4)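 Mouse scMET test. Compound given i.p. (30, 100 or 300 mg/kg) in 0.5% methylcellulose. Pentylenetetrazole 85 mg/kg (CD97) given s.c. at 0.5 or 4 h, then mice observed for 30 min. Protection is absence of clonic spasms; scored as protected/tested.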

Mus musculus [8] = assay: Anticonvulsant activity in albino Carworth Farms No.1 mouse assessed as protection against subcutaneous metrazol-induced seizure at 100 mg/kg, ip after 4 hrs; type: functional, organism-based; design: dose 100 mg/kg; outline: as §4
Mus musculus [9] = assay: Neurotoxicity in albino Carworth Farms No.1 mouse assessed as motor impairment at 30 mg/kg, ip after 0.5 hrs by rotarod test; type: toxicity, organism-based; design: dose 30 mg/kg, route intraperitoneal; conditions: in vivo; outline: as §3
Mus musculus [10] = assay: Anticonvulsant activity in albino Carworth Farms No.1 mouse assessed as protection against subcutaneous metrazol-induced seizure at 30 mg/kg, ip after 4 hrs; type: functional, organism-based; design: dose 30 mg/kg; outline: as §4
Mus musculus [11] = assay: Neurotoxicity in albino Carworth Farms No.1 mouse assessed as motor impairment at 100 mg/kg, ip after 0.25 hrs by rotarod test; type: toxicity, organism-based; design: dose 100 mg/kg, route intraperitoneal; conditions: in vivo
Outline: (§5)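 Rotorod neurotoxicity in mice (18–25 g) following i.p. dosing of a suspension in 0.5% methylcellulose in water, tested at intervals between 0.25 and 4 h. Impairment was scored as failure to keep equilibrium on a 6 r.p.m. rod, reported as number impaired/number tested.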

Mus musculus [12] = assay: Neurotoxicity in albino Carworth Farms No.1 mouse assessed as motor impairment at 100 mg/kg, ip after 0.5 hrs by rotarod test; type: toxicity, organism-based; design: dose 100 mg/kg, route intraperitoneal; conditions: in vivo; outline: as §3
Mus musculus [13] = assay: Anticonvulsant activity in albino Carworth Farms No.1 mouse assessed as protection against electric-current for 3 secs-induced seizure at 100 mg/kg, ip after 0.25 hrs by 6Hz minimal clonic seizure test; type: functional, organism-based; design: dose 100 mg/kg; outline: as §2
Mus musculus [14] = species on record: Mus musculus; assay: Protective index, ratio of TD50 for albino Carworth Farms No.1 mouse to ED50 for albino Carworth Farms No.1 mouse by 6Hz minimal clonic seizure test; type: functional
Outline: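 Mouse 6 Hz (32 mA) quantification, compound given i.p. at the time of peak effect. Groups of at least eight mice at varied doses.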

Mus musculus [15] = assay: Anticonvulsant activity in albino Carworth Farms No.1 mouse assessed as protection against subcutaneous metrazol-induced seizure at 100 mg/kg, ip after 0.5 hrs; type: functional, organism-based; design: dose 100 mg/kg; outline: as §4
Mus musculus [16] = assay: Anticonvulsant activity in albino Carworth Farms No.1 mouse assessed as protection against subcutaneous metrazol-induced seizure at 300 mg/kg, ip after 0.5 hrs; type: functional, organism-based; design: dose 300 mg/kg; outline: as §4
Mus musculus [17] = assay: Neurotoxicity in albino Carworth Farms No.1 mouse assessed as motor impairment at 300 mg/kg, ip after 4 hrs by rotarod test; type: toxicity, organism-based; design: dose 300 mg/kg, route intraperitoneal; conditions: in vivo; outline: as §3
Mus musculus [18] = assay: Anticonvulsant activity in albino Carworth Farms No.1 mouse assessed as protection against electric-current for 3 secs-induced seizure at 100 mg/kg, ip after 4 hrs by 6Hz minimal clonic seizure test; type: functional, organism-based; design: dose 100 mg/kg; outline: as §2
Mus musculus [19] = assay: Anticonvulsant activity in ip dosed albino Carworth Farms No.1 mouse assessed as time needs to show peak effect for electric-current for 3 secs-induced seizure after 0.25 hrs by 6Hz minimal clonic seizure test; type: functional
Mus musculus [20] = assay: Anticonvulsant activity in albino Carworth Farms No.1 mouse assessed as protection against maximal electroshock-induced seizure at 30 mg/kg, ip after 4 hrs; type: functional, organism-based; design: dose 30 mg/kg; outline: as §1
Mus musculus [21] = assay: Neurotoxicity in albino Carworth Farms No.1 mouse assessed as motor impairment at 100 mg/kg, ip after 1 hr by rotarod test; type: toxicity, organism-based; design: dose 100 mg/kg, route intraperitoneal; conditions: in vivo; outline: as §5
Mus musculus [22] = assay: Neurotoxicity in albino Carworth Farms No.1 mouse assessed as motor impairment at 30 mg/kg, ip after 4 hrs by rotarod test; type: toxicity, organism-based; design: dose 30 mg/kg, route intraperitoneal; conditions: in vivo; outline: as §3
Mus musculus [23] = assay: Anticonvulsant activity in albino Carworth Farms No.1 mouse assessed as protection against maximal electroshock-induced seizure at 100 mg/kg, ip after 0.5 hrs; type: functional, organism-based; design: dose 100 mg/kg; outline: as §1
Mus musculus [24] = assay: Neurotoxicity in albino Carworth Farms No.1 mouse assessed as motor impairment at 100 mg/kg, ip after 2 hrs by rotarod test; type: toxicity, organism-based; design: dose 100 mg/kg, route intraperitoneal; conditions: in vivo; outline: as §5
Mus musculus [25] = assay: Anticonvulsant activity in albino Carworth Farms No.1 mouse assessed as protection against subcutaneous metrazol-induced seizure at 300 mg/kg, ip after 4 hrs; type: functional, organism-based; design: dose 300 mg/kg; outline: as §4
Mus musculus [26] = assay: Neurotoxicity in albino Carworth Farms No.1 mouse assessed as motor impairment at 300 mg/kg, ip after 0.5 hrs by rotarod test; type: toxicity, organism-based; design: dose 300 mg/kg, route intraperitoneal; conditions: in vivo; outline: as §3
Mus musculus [27] = assay: Anticonvulsant activity in albino Carworth Farms No.1 mouse assessed as protection against maximal electroshock-induced seizure at 100 mg/kg, ip after 4 hrs; type: functional, organism-based; design: dose 100 mg/kg; outline: as §1
Mus musculus [28] = assay: Toxicity in albino Carworth Farms No.1 mouse subcutaneous metrazol-induced seizure model assessed as myoclonic jerk at 300 mg/kg, ip after 0.5 hrs; type: organism-based; design: dose 300 mg/kg; conditions: in vivo, sc
Mus musculus [29] = assay: Toxicity in albino Carworth Farms No.1 mouse assessed as death following tonic extension at 300 mg/kg, ip after 0.5 hrs by rotarod test; type: organism-based; design: dose 300 mg/kg, route intraperitoneal; conditions: in vivo
Outline: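 Mice (18–25 g) were given 30, 100 or 300 mg/kg i.p. in 0.5% (v/v) aqueous methylcellulose. Neurotoxicity was checked on a 6 r.p.m. rotorod 30 min and 4 h after dosing and scored as inability to keep equilibrium. Death following tonic extension and sedation were recorded as observations (number of animals/number tested).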

Compound | Activity (Mus musculus [1]) | Activity (Mus musculus [3]) | Activity (Mus musculus [5]) | Activity (Mus musculus [7]) | Activity (Mus musculus [8]) | Activity (Mus musculus [9]) | Activity (Mus musculus [10]) | Activity (Mus musculus [12]) | Activity (Mus musculus [15]) | Activity (Mus musculus [16]) | Activity (Mus musculus [17]) | Activity (Mus musculus [20]) | Activity (Mus musculus [22]) | Activity (Mus musculus [23]) | Activity (Mus musculus [25]) | Activity (Mus musculus [26]) | Activity (Mus musculus [27]) | further results
O=C1NC(=O)[C@@H](c2ccccc2)N2CCC[C@@H]12 | inactive | inactive | inactive | inactive | inactive | Non-toxic | inactive | Non-toxic | inactive | inactive | Non-toxic | inactive | Non-toxic | inactive | inactive | Non-toxic | inactive | Activity (Mus musculus [2]): inactive; Activity (Mus musculus [4]): Non-toxic; Activity (Mus musculus [6]): inactive; Activity (Mus musculus [11]): Non-toxic; Activity (Mus musculus [13]): inactive; Ratio TD50/ED50 (Mus musculus [14]): 12.2; Activity (Mus musculus [18]): inactive; Time (Mus musculus [19]): 0.25 h; Activity (Mus musculus [21]): Non-toxic; Activity (Mus musculus [24]): Non-toxic
Cl.O=C1CN2CCC[C@H]2C(=O)N1CCc1ccccc1 | inactive | Active | Active | inactive | inactive | Non-toxic | inactive | Non-toxic | inactive | Active | Non-toxic | inactive | Non-toxic | inactive | inactive | Toxic | inactive | Activity (Mus musculus [28]): Toxic; Activity (Mus musculus [29]): Toxic
